{
  "source": "ChEMBL document CHEMBL2321690",
  "about": "“New betulinic acid derivatives for bevirimat-resistant human immunodeficiency virus type-1” (J Med Chem, 2013)",
  "key": {"[1]": {"tested_on": "Human immunodeficiency virus 1", "test": "Antiviral activity against 0.001 MOI bevirimat-resistant Human immunodeficiency virus 1 NL4-3 harboring gag T371 deletion mutant infected in human MT4 cells assessed as inhibition of viral replication measured 4 days post infection by ELISA", "type": "functional, organism-based", "settings": "Human immunodeficiency virus 1, NL4-3, MT4, 96 h", "how_it_was_run": "(§1)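 Mutations introduced into pNL4-3 by site-directed mutagenesis. MT4 cells infected with wild-type NL4-3 or resistant variant at 0.001 TCID50/cell in presence of graded compound concentrations. Supernatant p24 measured by ELISA on day 4 post-infection. IC50 is the concentration reducing p24 by 50%, reported as mean ± SD with the number of tests given per value.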"}, "COS": {"tested_on": "COS", "test": "(§2) Inhibition of wild type Human immunodeficiency virus 1 NL4-3 envelope glycoprotein gp160-mediated cell-cell fusion between virus-infected monkey COS cells to human TZM-bl cells after 24 hrs by luciferase reporter gene assay", "type": "cell-based", "how_it_was_run": "(§3)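 COS cells (1 × 10^6 cells/mL) electroporated (950 µF, 150 V) with vector expressing NL4-3 Env and tat, then cultured one day. Mixed with TZM-bl cells with inhibitor over a 1–10000 nM range. Luciferase (RLU) in fused cells read 24 h after mixing, expressed as % of no-compound fusion. Points are mean ± SD of three tests.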"}, "[2]": {"tested_on": "Human immunodeficiency virus 1", "test": "Antiviral activity against wild type Human immunodeficiency virus 1 NL4-3 infected in human 293T cells assessed as inhibition of CA-SP1 cleavage measured 2 days post infection by Western blotting analysis", "type": "functional, organism-based", "how_it_was_run": "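293T cells transfected with pNL4-3 proviral plasmid and cultured with compounds. Culture supernatant collected 2 days after transfection. Western blot with anti-p24 monoclonal antibody (hybridoma 183-H12-5C) detected CA-SP1 (p25) accumulation, taken as the measure of blocked CA-SP1 cleavage.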"}, "[3]": {"tested_on": "Human immunodeficiency virus 1", "test": "Antiviral activity against 0.001 MOI bevirimat-resistant Human immunodeficiency virus 1 NL4-3 harboring gag V370A mutant infected in human MT4 cells assessed as inhibition of viral replication measured 4 days post infection by ELISA", "type": "functional, organism-based", "settings": "Human immunodeficiency virus 1, NL4-3, MT4, 96 h", "how_it_was_run": "as §1"}, "MT4": {"tested_on": "MT4", "test": "Cytotoxicity against human MT4 cells for 4 days", "type": "cell-based", "settings": "mt4, 96 h", "how_it_was_run": "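MT4 cells cultured with various compound concentrations for 4 days. Viability read by a CytoTox-Glo luminescent cytotoxicity assay. CC50 is the concentration reducing viable cells by 50%.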"}, "[4]": {"tested_on": "Human immunodeficiency virus 1", "test": "Antiviral activity against bevirimat-resistant Human immunodeficiency virus 1 NL4-3 harboring gag V370A mutant infected in human 293T cells assessed as inhibition of CA-SP1 cleavage measured 2 days post infection by Western blotting analysis", "type": "functional, organism-based", "how_it_was_run": "(§4)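 Provirus plasmids (pNL4-3/V370A, pNL4-3/V362I, with pNL4-3 alongside) transfected into 293T cells, and virus produced in presence of compound. Supernatant virus harvested two days after transfection. Western blot with anti-p24 monoclonal antibody (183-H12-5C) to detect accumulation of CA-SP1 (p25), indicating inhibited CA-SP1 cleavage.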"}, "[5]": {"tested_on": "Human immunodeficiency virus 1", "test": "Antiviral activity against 0.001 MOI bevirimat-resistant Human immunodeficiency virus 1 NL4-3 harboring gag V370 deletion mutant infected in human MT4 cells assessed as inhibition of viral replication measured 4 days post infection by ELISA", "type": "functional, organism-based", "settings": "Human immunodeficiency virus 1, NL4-3, MT4, 96 h", "how_it_was_run": "as §1"}, "[6]": {"tested_on": "Human immunodeficiency virus 1", "test": "Antiviral activity against 0.001 MOI wild type Human immunodeficiency virus 1 NL4-3 infected in human MT4 cells assessed as inhibition of viral replication measured 4 days post infection by ELISA", "type": "functional, organism-based", "settings": "Human immunodeficiency virus 1, NL4-3, MT4, 96 h", "how_it_was_run": "as §1"}, "[7]": {"tested_on": "Human immunodeficiency virus 1", "test": "Antiviral activity against 0.001 MOI bevirimat-resistant Human immunodeficiency virus 1 NL4-3 harboring gag V362I mutant infected in human MT4 cells assessed as inhibition of viral replication measured 4 days post infection by ELISA", "type": "functional, organism-based", "settings": "Human immunodeficiency virus 1, NL4-3, MT4, 96 h", "how_it_was_run": "as §1"}, "[8]": {"test": "as §2", "type": "cell-based", "settings": "Human immunodeficiency virus 1, NL4-3, COS", "how_it_was_run": "as §3"}, "[9]": {"tested_on": "Human immunodeficiency virus 1", "test": "Potency index, ratio of bevirimat IC50 to compound IC50 for 0.001 MOI bevirimat-resistant Human immunodeficiency virus 1 NL4-3 harboring gag V370A mutant infected in human MT4 cells", "type": "functional"}, "[10]": {"tested_on": "Human immunodeficiency virus 1", "test": "Antiviral activity against bevirimat-resistant Human immunodeficiency virus 1 NL4-3 harboring gag V362I mutant infected in human 293T cells assessed as inhibition of CA-SP1 cleavage measured 2 days post infection by Western blotting analysis", "type": "functional, organism-based", "how_it_was_run": "as §4"}},
  "note": "Calls of active or inactive are those of the source. The rule behind the calls is not given here.",
  "data": [
    {"smiles": "C=C(C)[C@@H]1CC[C@]2(C(=O)O)CC[C@]3(C)[C@H](CC[C@@H]4[C@@]5(C)CC[C@H](OC(=O)CC(C)(C)C(=O)O)C(C)(C)[C@@H]5CC[C@]43C)[C@@H]12", "note": "[BEVIRIMAT]", "values": [
      {"measurement": "IC50", "setting": "[1]", "result": "> 6800", "unit": "nM"},
      {"measurement": "inhibition", "setting": "COS", "result": "inactive"},
      {"measurement": "inhibition", "setting": "[2]", "result": "Active"},
      {"measurement": "IC50", "setting": "[3]", "result": "> 5000", "unit": "nM"},
      {"measurement": "CC50", "setting": "MT4", "result": "> 10000", "unit": "nM"},
      {"measurement": "inhibition", "setting": "[4]", "result": "inactive"},
      {"measurement": "IC50", "setting": "[5]", "result": "> 6800", "unit": "nM"},
      {"measurement": "IC50", "setting": "[6]", "result": 76, "unit": "nM"},
      {"measurement": "IC50", "setting": "[7]", "result": "> 6800", "unit": "nM"}
    ]},
    {"smiles": "C=C(C)[C@@H]1CC[C@]2(C(=O)NCCCCCCCNC(C)=O)CC[C@]3(C)[C@H](CC[C@@H]4[C@@]5(C)CC[C@H](O)C(C)(C)[C@@H]5CC[C@]43C)[C@@H]12", "values": [
      {"measurement": "IC50", "setting": "[8]", "result": 42, "unit": "nM"}
    ]},
    {"smiles": "C=C(C)[C@@H]1CC[C@]2(C(=O)NCCCCCCCCC(=O)N[C@@H](CCC(N)=O)C(=O)OC)CC[C@]3(C)[C@H](CC[C@@H]4[C@@]5(C)CC[C@H](OC(=O)CC(C)(C)C(=O)O)C(C)(C)[C@@H]5CC[C@]43C)[C@@H]12", "values": [
      {"measurement": "IC50", "setting": "[1]", "result": 67, "unit": "nM"},
      {"measurement": "Ratio IC50", "setting": "[9]", "result": 20},
      {"measurement": "inhibition", "setting": "COS", "result": "inactive"},
      {"measurement": "IC50", "setting": "[3]", "result": 160, "unit": "nM"},
      {"measurement": "CC50", "setting": "MT4", "result": "> 10000", "unit": "nM"},
      {"measurement": "inhibition", "setting": "[4]", "result": "Active"},
      {"measurement": "IC50", "setting": "[5]", "result": 320, "unit": "nM"},
      {"measurement": "IC50", "setting": "[6]", "result": 9, "unit": "nM"},
      {"measurement": "inhibition", "setting": "[10]", "result": "Active"},
      {"measurement": "IC50", "setting": "[7]", "result": 16, "unit": "nM"}
    ]}
  ]
}
